Assay outcomes (PubChem BioAssay)
Rows were chosen to be rich in hits. Some 1.9% of all compounds tested hit in one or more screens of this group.
NOD2 RIPK2 PPI: NOD2-RIPK2 protein interaction inhibition | actives 0.38% (n = 360,000) | CHO BLA complementation NOD2-RIPK2, CCF4 ratio | inhibition, % at 4.98 µM; in the data active means inhibition above about 21%;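 further: 0% = vehicle only and 100% = reference blocker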
NTR1 ag: activates human neurotensin receptor 1; P30989; NTR1-U2OS beta-arrestin-GFP spot imaging, agonist mode; activation, % at 20 µM; actives 0.17% (n = 330,000);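 active means activation at or above 40% of the spot to cytoplasm intensity ratio, with at least 20 cells analyzed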;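 further: 0% = DMSO without peptide and 100% = 100 nM NTR1 peptide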
Target sequence (P30989 whole entry, looked up): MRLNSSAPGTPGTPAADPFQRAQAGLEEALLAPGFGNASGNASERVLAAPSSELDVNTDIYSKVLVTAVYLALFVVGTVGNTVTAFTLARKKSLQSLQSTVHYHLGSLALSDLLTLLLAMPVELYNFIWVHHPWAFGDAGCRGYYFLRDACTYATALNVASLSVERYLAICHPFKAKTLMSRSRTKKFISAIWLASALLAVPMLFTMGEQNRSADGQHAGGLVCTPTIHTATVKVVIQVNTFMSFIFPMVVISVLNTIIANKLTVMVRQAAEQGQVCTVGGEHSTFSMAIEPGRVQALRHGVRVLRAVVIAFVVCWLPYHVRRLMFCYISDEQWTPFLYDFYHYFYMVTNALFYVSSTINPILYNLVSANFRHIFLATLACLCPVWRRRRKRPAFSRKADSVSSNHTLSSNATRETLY
MC4R antag cAMP: blocks human MC4R cAMP signaling; MC4R-expressing cells, MTII-stimulated cAMP, LANCE TR-FRET; inhibition, % at 6.5 µM; actives 0.48% (n = 360,000); AID 540295;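 active means inhibition above its plate's cutoff, the mean of tested wells on that plate plus 3 SD, cut at about 29% in these data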;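 further: 0% = Melanotan II alone and 100% = Melanotan II plus saturating MCL0020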
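material = U2OS cells stably expressing human melanocortin 4 receptor (MC4R) | also added = Melanotan II challenge | dosing = single nominal compound dose of 6.5 µM | detection = TR-FRET with Eu-cAMP and labeled anti-cAMP, 671 nm | replication = singlicate | timing = compound 30 min, challenge 1 h, detection 1 h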
TLR4 MyD88 comp: blocks binding of human TLR4 to MyD88; O00206+Q99836; HeLa CL3-4 TLR4/MyD88 BLA complementation, FRET ratio; actives 0.18% (n = 200,000); inhibition, % at 8.4 µM; in the data active means inhibition above about 25%;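 further: 0% = vehicle and 100% = reference inhibitor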
MC4R barr agon: human MC4R agonism via beta-arrestin | P32245 | U2OS MC4R beta-arrestin complementation, luminescence; percent of melanotan II response, DMSO zero | activation, % at 8.9 µM | actives 0.98% (n = 360,000) | AID 540308;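 active means activation above a per-plate cutoff, the mean activation of sample wells on that plate plus 3 SD, cut at about 8% in these data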
TLR9-MyD88 inh: TLR9-MyD88 interaction inhibition | Q9NR96+Q99836 | inhibition, % at 4.98 µM | CHO BLA complementation TLR9-MyD88, CCF4 FRET ratio | actives 0.21% (n = 340,000);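 active means inhibition above the mean over all tested compounds plus 3 SD, cut at about 21% in these data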;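 further: 0% = DMSO only wells and 100% = clavulanate BLA inhibitor control wells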
TLR4 MyD88 cnf: TLR4-MyD88 interaction inhibition confirmed | HeLa CL3-4 BLA complementation, CCF4 FRET ratio | inhibition, % at 8.4 µM | actives 50% (n = 350) | shares compounds with TLR4 MyD88 comp;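 active means mean inhibition across three repeat runs above about 25% carried over from the earlier screen, limit read from the data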;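 further: plate controls were DMSO only for no effect and clavulanic acid blocking BLA at full dose for full effect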
BLA inh HeLa: beta-lactamase inhibition flagged in TLR4-MyD88 counter-screen. shares compounds with TLR4 MyD88 comp. HeLa BLA reporter, CCF4 FRET ratio. inhibition, % at 8.4 µM. actives 63% (n = 350);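 active means mean inhibition over three repeats above about 26% taken from the earlier screen, limit read from the data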;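 further: HeLa cells stably expressing beta-lactamase reporter as counterscreen for TLR4-MyD88 inhibitors; 0% = DMSO and 100% = clavulanic acid full inhibition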
TLR9-MyD88 conf: confirmation of human TLR9-MyD88 binding inhibitors; actives 51% (n = 680); CHO TLR9/MyD88 BLA complementation, CCF4 FRET ratio; inhibition, % at 4.98 µM; shares compounds with TLR9-MyD88 inh; AID 540250;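 active means mean inhibition across three repeats above about 21% taken from the earlier screen, limit read from the data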;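 further: blue over green emission ratio reports constitutive TLR9 MyD88 association via BLA complementation; 0% = DMSO vehicle wells and 100% = clavulanate BLA inhibitor wells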
BLA counter-1: beta-lactamase reporter inhibition, counter-screen artifact | shares compounds with TLR9-MyD88 inh | CHO-BLA cells, CCF4 FRET ratio, BLA reporter | inhibition, % at 4.98 µM | actives 7% (n = 680) | AID 540251;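 active means mean inhibition above a 50% cutoff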;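 further: counterscreen of TLR9-MyD88 hits on CMV-driven BLA in CHO-K1 cells; 0% = DMSO alone and 100% = clavulanate blocking BLA; higher means less blue over green ratio so more BLA blockade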
TLR9 CHO tox: CHO cell toxicity counter-screen for TLR9-MyD88 inhibitors; inhibition, % at 4.98 µM; actives 39% (n = 680); shares compounds with TLR9-MyD88 inh; AID 588336; TLR9-MyD88 CHO cells cytotoxicity, luminescence; in the data active means inhibition above about 11%
NOD2 RIPK2 conf: confirmation of human NOD2-RIPK2 interaction inhibitors. shares compounds with NOD2 RIPK2 PPI. CHO cells, NOD2-RIPK2 BLA complementation, CCF4 FRET. inhibition, % at 4.98 µM. actives 70% (n = 1,200);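 active means mean inhibition across replicates above a set limit taken from the earlier primary screen, cut at about 21% in these data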;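 further: 0% = DMSO-only wells and the high end = clavulanate BLA-blocked wells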
BLA counter-2: counter-screen for NOD2-RIPK2 interaction inhibitors: BLA reporter | CHO BLA reporter, CCF4 FRET ratio, counterscreen | inhibition, % at 4.98 µM | actives 57% (n = 1,200) | shares compounds with NOD2 RIPK2 PPI;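 active means mean inhibition above the low-control mean inhibition plus three low-control SD, cut at about 11% in these data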;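 further: 0% = DMSO only wells and 100% = clavulanate high control wells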
* marks the source's active call; other numbers are inactive results; / = no result given.

SMILES	NOD2 RIPK2 PPI	NTR1 ag	MC4R antag cAMP	TLR4 MyD88 comp	MC4R barr agon	TLR9-MyD88 inh	TLR4 MyD88 cnf	BLA inh HeLa	TLR9-MyD88 conf	BLA counter-1	TLR9 CHO tox	NOD2 RIPK2 conf	BLA counter-2
O=C(NCc1ccccc1Cl)C1CCCN(S(=O)(=O)c2cccc3nsnc23)C1 (stereo not drawn)	-12	0	3	0	1	3	/	/	/	/	/	/	/
CCN1C[C@@H]2[C@@H]3C(=O)N(Cc4ccccc4)C(=O)[C@@H]3[C@](C)(C(=O)OC)N2C1=NC	0	0	7	/	0	-5	/	/	/	/	/	/	/
CCOC(=O)c1ccc(NC(=O)CCCN2C(=O)NC3(CCCC3)C2=O)cc1	0	0	-1	/	0	2	/	/	/	/	/	/	/
CN(C)CCN1CCN(C2CN(Cc3cn(Cc4ccc(F)cc4)nn3)S(=O)(=O)C2)CC1 (stereo not drawn)	-4	/	/	/	/	/	/	/	/	/	/	/	/
COc1ccccc1CNC(=O)COC(=O)[C@H](Cc1c[nH]c2ccccc12)NC(=O)c1cccs1	-3	4	24	-5	-1	-2	/	/	/	/	/	/	/
Cn1c(-c2c(N)n(-c3ccccc3)c3nc4ccccc4nc23)nc2ccccc21	55*	/	-2	54*	7	47*	49*	76*	42*	46	12*	71*	73*
O=c1[nH]c2ccccc2nc1/C=C/c1ccc(O)cc1	38*	4	-6	36*	-2	36*	30*	53*	19	21	6	42*	53*
CN(C)c1ccc(/C=C/C(=O)c2cccc(Br)c2)cc1	60*	-4	7	63*	1	33*	66*	90*	27*	34	-2	64*	68*
CCOC(=O)C1=C(CSc2nc(-c3ccccc3)ccc2C#N)OC(N)=C(C#N)C1c1cccnc1 (stereo not drawn)	21*	-3	22	27*	-1	14	6	15	/	/	/	26*	37*
Nc1ccc2c(c1)Cc1cc([N+](=O)[O-])ccc1-2	49*	-4	-1	46*	-5	46*	38*	67*	31*	34	11*	58*	54*
N=c1c(C(=O)NCc2ccccc2)cc2c(=O)n3ccccc3nc2n1Cc1ccco1	8	16	-54	11	-2	-10	/	/	/	/	/	/	/
C=Cc1ccc(Cn2c(C)c(C(=O)NCc3ccc(C#N)cc3)sc2=O)cc1	-4	/	22	/	1	/	/	/	/	/	/	/	/
N#C/C(=C(/O)COC(=O)c1ccccc1O)c1nc2ccccc2s1	0	3	4	1	2	-8	/	/	/	/	/	/	/
COc1cc2ccc(CC(N)=O)cc2cc1OC	-3	/	3	/	-1	0	/	/	/	/	/	/	/
Cc1cc(NC(=O)COC(=O)c2ccccc2O)no1	4	1	8	/	1	1	/	/	/	/	/	/	/
CCCNC(=O)CSc1nc2ccc(OCC)cc2s1	-3	0	1	10	-1	-4	/	/	/	/	/	/	/
CC1CCCCC1NC(=O)CN1C(=O)c2cccc(N)c2C1=O (stereo not drawn)	47*	/	-4	33*	-1	38*	33*	52*	18	25	0	42*	48*
COc1cc(/C=C/C(=O)CC(=O)/C=C/c2ccc(O)c(OC)c2)ccc1O	37*	8	13	32*	8	28*	20	43*	30*	26	7	59*	61*
O=C(NC(=S)NCCN1CCOCC1)c1ccccc1Cl	-14	-4	-8	-10	2	3	/	/	/	/	/	/	/
CC1(C(=O)Nc2ccc3c(c2)OCCO3)CCC(=O)N1CCc1c[nH]c2ccccc12 (stereo not drawn)	-4	/	/	/	/	/	/	/	/	/	/	/	/
N#Cc1sc2nc(-c3cccs3)cc(-c3ccc(Cl)cc3)c2c1N	24*	12	9	44*	5	30*	47*	75*	46*	45	3	64*	66*
NC(c1ccc(F)c(F)c1)c1nc(-c2cc(F)cc(F)c2)cs1 (stereo not drawn)	2	/	-4	/	2	/	/	/	/	/	/	/	/
Cc1[nH]c2ccccc2c1/C=N/Nc1ccc([N+](=O)[O-])cc1	28*	/	4	31*	-6	26*	24	43*	17	15	4	30*	42*
Cc1nc(N2N=C3/C(=C/c4ccc(F)cc4)CCCC3C2c2ccc(F)cc2)sc1C(=O)N(C)C (stereo not drawn)	42*	16	17	41*	-1	21	37*	65*	/	/	/	57*	65*
O=C(NC1CCCCC1)C(c1ccncc1)n1c(=O)c(-c2ccccc2)nc2ccccc21 (stereo not drawn)	-4	/	/	/	/	/	/	/	/	/	/	/	/
Cc1ccnc(N2C(=O)c3cccc4c([N+](=O)[O-])ccc(c34)C2=O)c1	88*	1	9	92*	-4	79*	90*	113*	58*	82*	93*	92*	83*
CN(C)c1ccc(/C=C/c2nc3ccccc3s2)cc1	22*	-2	10	45*	1	30*	44*	68*	46*	59*	26*	57*	70*
O=C1c2cccc3c([N+](=O)[O-])ccc(c23)C(=O)N1Cc1cccnc1	78*	/	11	77*	-5	66*	79*	104*	49*	66*	72*	84*	71*
CCOc1ccc(S(=O)(=O)N(CC(=O)N/N=C/c2ccc(-c3ccc([N+](=O)[O-])cc3)o2)c2ccccc2)cc1	35*	3	10	65*	-2	55*	50*	87*	57*	59*	22*	68*	76*
